Data published in PMC8146373 (Biochemical pharmacology, 2021).

Assays:
[1] = target: T1, GLP-1R (Homo sapiens, UniProt P43220); experiment: Allosteric activity studies; type: cell-based
[2] = system: INS-1 832/13 cells; experiment: Glucose stimulated insulin secretion; type: cell-based, rat; details: 20 μM compound, 15 mM glucose
[3] = target: SCTR K317C (Homo sapiens, UniProt P47872, K338C); experiment: Mutational study, cAMP assay in HEK-293 cells transiently expressing SCTR K317C; type: cell-based; details: 12.5–25 μM compound
SCTR K317C, sequence (P47872 22-440 K338C limits assumed): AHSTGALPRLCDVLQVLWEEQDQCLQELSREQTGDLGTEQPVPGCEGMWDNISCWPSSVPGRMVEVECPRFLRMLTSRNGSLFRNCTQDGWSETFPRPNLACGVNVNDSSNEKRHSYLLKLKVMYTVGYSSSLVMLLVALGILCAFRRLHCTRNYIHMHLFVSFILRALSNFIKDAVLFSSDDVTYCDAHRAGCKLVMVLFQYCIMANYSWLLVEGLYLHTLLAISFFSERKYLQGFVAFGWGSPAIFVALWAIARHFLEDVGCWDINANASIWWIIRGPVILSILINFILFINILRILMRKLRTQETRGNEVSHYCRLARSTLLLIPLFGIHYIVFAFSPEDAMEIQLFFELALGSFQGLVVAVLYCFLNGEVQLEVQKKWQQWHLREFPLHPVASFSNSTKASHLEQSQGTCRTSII
SCTR K317C, sequence (P09683 28-54 partner limits assumed): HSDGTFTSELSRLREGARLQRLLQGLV

[4] = target: SCTR K317A (Homo sapiens, UniProt P47872, K338A); experiment: Mutational study, cAMP assay in HEK-293 cells transiently expressing SCTR K317A; type: cell-based; details: 12.5–25 μM compound
SCTR K317A, sequence (P47872 22-440 K338A limits assumed): as the sequence (P47872 22-440 K338C limits assumed) above, with C317A counted along it

[5] = target: SNAP-SCTR (Homo sapiens, UniProt P47872); experiment: TR-FRET SNAP-SCTR competition binding with Fluo-Sec, HEK-293 SNAP-SCTR membranes
SNAP-SCTR, sequence (P47872 23-440): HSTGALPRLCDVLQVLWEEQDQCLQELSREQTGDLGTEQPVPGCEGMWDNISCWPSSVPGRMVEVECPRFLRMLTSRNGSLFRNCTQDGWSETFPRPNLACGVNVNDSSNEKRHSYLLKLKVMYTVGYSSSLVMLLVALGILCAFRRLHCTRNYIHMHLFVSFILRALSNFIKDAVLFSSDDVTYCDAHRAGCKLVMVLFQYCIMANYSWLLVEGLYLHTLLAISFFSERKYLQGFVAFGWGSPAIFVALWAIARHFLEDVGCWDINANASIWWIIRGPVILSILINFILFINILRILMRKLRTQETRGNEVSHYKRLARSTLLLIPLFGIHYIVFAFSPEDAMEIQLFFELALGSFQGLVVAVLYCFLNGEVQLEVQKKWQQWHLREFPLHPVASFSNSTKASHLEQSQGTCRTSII

[6] = target: GLP-1R C347A (Homo sapiens, UniProt P43220, C347A); type: cell-based; details: 12.5–25 μM compound
GLP-1R C347A, sequence (P43220 24-463 C347A): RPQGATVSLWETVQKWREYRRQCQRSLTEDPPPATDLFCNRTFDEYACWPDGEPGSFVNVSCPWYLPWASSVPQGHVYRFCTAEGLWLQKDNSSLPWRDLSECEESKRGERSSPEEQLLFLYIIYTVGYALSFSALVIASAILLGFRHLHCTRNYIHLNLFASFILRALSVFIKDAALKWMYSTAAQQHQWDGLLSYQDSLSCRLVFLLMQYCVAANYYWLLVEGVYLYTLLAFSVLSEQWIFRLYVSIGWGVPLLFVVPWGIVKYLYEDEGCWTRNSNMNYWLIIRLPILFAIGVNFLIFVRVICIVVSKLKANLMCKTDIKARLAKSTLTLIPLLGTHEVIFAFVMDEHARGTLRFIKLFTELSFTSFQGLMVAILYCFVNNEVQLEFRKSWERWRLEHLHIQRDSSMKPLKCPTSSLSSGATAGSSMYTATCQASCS
Outline: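 HEK-293 cells were transfected with 0.5 μg DNA/well of GLP-1R WT or C347A construct and harvested after 24 h into stimulation buffer. Cells were added to wells with DMSO or 12.5–25 μM compound. […] HTRF cAMP readout; four-parameter variable-slope fit; duplicates, ≥3 experiments.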

[7] = target: T2, GLP-1R (Rattus norvegicus, UniProt P32301); experiment: cAMP assay; type: cell-based; details: INS-1 cells, 12.5 μM compound
T2 sequence (P32301 22-463): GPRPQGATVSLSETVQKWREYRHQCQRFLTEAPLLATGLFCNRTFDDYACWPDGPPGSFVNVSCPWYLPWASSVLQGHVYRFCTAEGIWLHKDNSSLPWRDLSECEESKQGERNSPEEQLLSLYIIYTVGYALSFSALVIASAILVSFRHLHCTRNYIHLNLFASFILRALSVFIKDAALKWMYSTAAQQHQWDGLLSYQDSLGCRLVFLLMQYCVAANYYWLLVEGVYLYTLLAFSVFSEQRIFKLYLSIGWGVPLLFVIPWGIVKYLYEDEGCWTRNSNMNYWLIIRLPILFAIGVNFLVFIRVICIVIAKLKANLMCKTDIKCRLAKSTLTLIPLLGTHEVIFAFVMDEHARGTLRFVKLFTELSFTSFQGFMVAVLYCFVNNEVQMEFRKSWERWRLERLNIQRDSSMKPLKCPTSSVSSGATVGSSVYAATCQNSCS
Outline: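 INS-1 832/13 cells (passage 18–29) were detached at 80–90% confluency, spun 300xg for 3 min and diluted in stimulation buffer. […] Cells were incubated 30 min at RT. LANCE Ultra detection (Eu-cAMP, ULight antibody) was read as TR-FRET after 60 min at RT.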

[8] = target: T1, GLP-1R; experiment: cAMP wash-out experiment, GLP-1R-overexpressing HEK-293T cells; type: cell-based; details: 25 μM compound, triple wash
[9] = target: T1, GLP-1R; experiment: GLP-1R agonist cAMP accumulation assay, GLP-1R-overexpressing HEK-293T cells; type: cell-based
[10] = target: T3, SCTR (Homo sapiens, UniProt P47872); experiment: SCTR PAM; type: cell-based
T3 sequence (P47872 23-440): as the sequence (P47872 23-440) above

[11] = target: T1, GLP-1R; experiment: GLP-1R PAM; type: cell-based
[12] = target: T3, SCTR; experiment: SCTR Sec-FL; type: cell-based

T1 sequence (P43220 24-463): as the sequence (P43220 24-463 C347A) above, with A324C counted along it

Compound: CC[S+]([O-])c1nc(-c2cccc(OCc3ccccc3)c2)cc(C(F)(F)F)n1 (stereo not shown) [BETP, 4-(3-(Benzyloxy)phenyl)-2-(ethylsulfinyl)-6-(trifluoromethyl)pyrimidine]
- Kb [1]: 3 µM
- cooperativity factor α, GLP-1(9–36) ([1]; GLP-1R-overexpressing cells): 137
- cooperativity factor β, GLP-1(9–36) ([1]; GLP-1R-overexpressing cells): 5.5
- insulin secretion with GLP-1(9–36) co-stimulation ([2]; 1 μM GLP-1(9–36)): elevated insulin secretion
- interaction between compound and GLP-1(9–36) treatment (two-way ANOVA) [2]: significant interactions
- insulin secretion in the absence of GLP-1(9–36) ([2]; vs DMSO): significantly enhanced
- potentiating effects at SCTR K317C compared to WT [3]: neither mutating Lys-317 to alanine nor to cysteine had an impact
- potentiating effects at SCTR K317A compared to WT [4]: neither mutating Lys-317 to alanine nor to cysteine had an impact
- EC50 [5]: 17 ± 14 µM
- Emax ([5]; read-out: SNAP-SCTR Binding Emax): 152 ± 11%
- cooperative (PAM) effects on GLP-1(9–36) at GLP-1R C347A compared to WT [6]: eradicated
- intrinsic agonist activity at GLP-1R C347A compared to WT [6]: eradicated
- effect on GLP-1 treatment [7]: did not show a significant positive effect
- increase of efficacy of GLP-1(9–36) [7]: 106%
- receptor activation by GLP-1(9–36) in presence of compound [7]: around 50%
- intrinsic activity (elevation of basal response), added before or after the wash step [8]: substantial intrinsic activity
- EC50 [9]: 0.8 ± 0.6 µM
- GLP-1R agonist Emax ([9]; cAMP, no peptide ligand, mean ± SD, n.d. = not detected): 91 ± 16%
- EC50 [10]: 24 ± 12 µM
- Emax ([10]; CHO-K1, read-out: SCTR PAM (3-pep mix) Emax): 51 ± 25%
- EC50 [11]: 0.8 ± 0.2 µM
- selectivity toward GLP-1Rs (over SCTR PAM potency) ([11]; GLP-1R EC50 vs SCTR PAM EC50): 30 fold
- GLP-1R PAM (GLP-1) Emax ([11]; cAMP, EC20 of GLP-1, mean ± SD, n.d. = not detected): 76 ± 22%
- EC50 [12]: 31 ± 19 µM
- Emax ([12]; CHO-K1, read-out: SCTR Sec-FL (PAM) Emax): 42 ± 2%
